Measurements as given in ChEMBL document CHEMBL1134778, “Amino acid phosphoramidate monoesters of 3'-azido-3'-deoxythymidine: relationship between antiviral potency and intracellular metabolism” (J Med Chem, 2001).
pEC50, pIC50: −log10 of the molar value.

Experiments:
CCRF-CEM [1] = assay: Concentration required to kill 50% of CEM cells; type: functional, cell-based; conditions: Homo sapiens
Outline: (§1)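 Uninfected PHA-stimulated PBMCs or CEM cells plated at 2.5 × 10^5 cells/well with diluted drug. Incubated 6 days at 37 °C, 10% CO2. XTT/PMS added and incubated 4 h at 37 °C. Absorbance read at 450 nm, 630 nm reference.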

Homo sapiens [2] = organism: Homo sapiens; assay: Effective concentration of required to inhibit the replication of HIV-1 BY 50% in PMBCs from donor 1; type: functional, organism-based
Homo sapiens [3] = organism: Homo sapiens; assay: Effective concentration of required to inhibit the replication of HIV-1 BY 50% in PMBCs from donor 2; type: functional, organism-based
Homo sapiens [4] = organism: Homo sapiens; assay: Concentration required to kill 50% of PBMCs; type: functional, organism-based; outline: as §1
Homo sapiens [5] = organism: Homo sapiens; assay: Effective concentration required to inhibit the replication of HIV-1 by 50% in PMBCs from donor 1; type: functional, organism-based
Homo sapiens [6] = organism: Homo sapiens; assay: Effective concentration required to inhibit the replication of HIV-1 by 50% in PMBCs from donor 2; type: functional, organism-based
Homo sapiens [7] = organism: Homo sapiens; assay: Effective concentration required to inhibit the replication of HIV-1 by 50% in PMBCs in the absence of thymidine; type: functional, organism-based
Homo sapiens [8] = organism: Homo sapiens; assay: Effective concentration required to inhibit the replication of HIV-1 by 50% in PMBCs in the presence of thymidine; type: functional, organism-based
[9] = tested on: Human immunodeficiency virus 1; assay: Concentration required to inhibit HIV-1 replication by 50% in activated PBMCs
[10] = tested on: Human immunodeficiency virus 1; assay: Concentration required to inhibit the production of proviral DNA in unactivated PBMCs
CCRF-CEM [11] = assay: Effective concentration of required to inhibit the replication of HIV-1 BY 50% in CEM cells; type: functional, cell-based; conditions: Homo sapiens
Outline: (§2)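 PHA-stimulated CEM cells infected 3 h at 37 °C with LAI/HIV-1 (10 000 DPM RT activity/10^6 cells), then washed. Resuspended at 2.5 × 10^5 cells/mL in medium with 10 U/mL IL-2. Drugs in ddH2O added to duplicate or triplicate cultures. Held 6 days at 37 °C; supernatant p24 measured by ELISA.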

Homo sapiens [12] = organism: Homo sapiens; assay: (§3) Intracellular of AZT-TP concentrations in LAI/HIV-1 infected PMBCs was determined at a conc of 10 uM); type: functional, organism-based
Outline: (§4)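 PHA-stimulated, LAI/HIV-1-infected PBMCs (donor 2) at 10^6 cells/mL, triplicate, given 10 µM compound ± 50 µM thymidine for 18 h at 37 °C. Cells washed, extracted in 60% methanol overnight at −20 °C, dried and reconstituted. AZT-TP quantified by inhibition of recombinant HIV-1 RT (poly(rA)-oligo(dT), 3H-TTP, 2 h at 37 °C) relative to AZT-TP standards; pmol/10^6 cells.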

Homo sapiens [13] = organism: Homo sapiens; assay: as §3; type: functional, organism-based; outline: as §4; remark: listed apart in the source
Homo sapiens [14] = organism: Homo sapiens; assay: Effective concentration required to inhibit the replication of HIV-1 with 2 hr pretreatment of activated PBMCs; type: functional, organism-based
Outline: (§5)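 Uninfected PHA-stimulated PBMCs (2.5 × 10^5 cells/mL) given compound in ddH2O in triplicate for 2 h at 37 °C, then LAI/HIV-1 (5000 DPM/10^6 cells) added. In parallel cultures, cells were infected 3 h first and then treated. After 6 days at 37 °C, supernatant RT activity measured.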

Homo sapiens [15] = organism: Homo sapiens; assay: Effective concentration required to inhibit the replication of HIV-1 with no pretreatment of activated PBMCs; type: functional, organism-based; outline: as §5
U1 = assay: Antiviral activity was determined in chronically infected U1 cell line with HIV-1; type: functional, cell-based; conditions: Homo sapiens
Outline: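 HIV-1 chronically infected U1 cells (1.5 × 10^5 cells/well) in RPMI 1640 with 10% FBS and 10 ng/mL TNF-α. Compound in ddH2O added to duplicate cultures. Incubated 48 h at 37 °C, 5% CO2. Supernatant p24gag measured by ELISA; XTT assay run on the remaining culture.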

CCRF-CEM [16] = assay: Effective concentration to inhibit HIV-1 replication by 50% in CEM cells; type: functional, cell-based; conditions: Homo sapiens; outline: as §2
Homo sapiens [17] = organism: Homo sapiens; assay: Effective concentration to inhibit HIV-1 replication by 50% in PMBCs cells from donor 1; type: functional, cell-based
Homo sapiens [18] = organism: Homo sapiens; assay: Effective concentration to inhibit HIV-1 replication by 50% in PMBCs cells from donor 2; type: functional, cell-based
Outline: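 Ficoll-isolated human PBMCs, PHA-stimulated, grown in RPMI 1640 with 10% heat-inactivated FBS, penicillin/streptomycin and IL-2 (10 U/mL) at 37 °C. Cells were infected with LAI/HIV-1, and compounds in ddH2O were added to duplicate or triplicate cultures. After 6 days, supernatant viral RT activity was measured.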

Homo sapiens [19] = organism: Homo sapiens; assay: Concentration required to kill 50% of PBMCs cells; type: functional, cell-based; conditions: PBMC; outline: as §1
[20] = Inhibition of AZT-MP production by cell free extracts of CEM cells; type: functional, Homo sapiens, CCRF-CEM; set-up: unit not given here
Outline: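 CEM cells (1.5 × 10^8) sonicated in 1 mL 20 mM Tris-HCl, 500 mM NaCl, pH 7.5. Lysate incubated with phosphoramidate and carbamate, each added from 10 mM stock, for 45 min at 37 °C, then stopped with methanol. AZT-MP quantified by RP-HPLC-RIA against a no-carbamate control. Mean of two experiments.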

Row | SMILES | pIC50 (CCRF-CEM [1]) | pEC50 (Homo sapiens [2]) | pEC50 (Homo sapiens [3]) | pIC50 (Homo sapiens [4]) | pEC50 (Homo sapiens [7]) | pEC50 (Homo sapiens [8]) | pEC50 [9] | IC100 [10] [µM] | other results
1 | COC(=O)[C@H](C)NP(=O)(O)OC[C@H]1O[C@@H](n2cc(C)c(=O)[nH]c2=O)C[C@@H]1N=[N+]=[N-] | < 4.00 | 7.30 | 7.52 | < 4.00 | – | – | – | – | –
2 | COC(=O)[C@@H](NP(=O)(O)OC[C@H]1O[C@@H](n2cc(C)c(=O)[nH]c2=O)C[C@@H]1N=[N+]=[N-])C(C)C | < 4.00 | – | – | < 4.00 | 6.46 | 4.52 | 6.46 | 0.1 | pEC50 (Homo sapiens [5]): 5.89; pEC50 (Homo sapiens [6]): 6.05
3 | CNC(=O)[C@H](Cc1c[nH]c2ccccc12)NP(=O)(O)OC[C@H]1O[C@@H](n2cc(C)c(=O)[nH]c2=O)C[C@@H]1N=[N+]=[N-] | < 4.00 | 6.15 | 5.74 | < 4.00 | – | – | – | – | –
4 | Cc1cn([C@H]2C[C@H](N=[N+]=[N-])[C@@H](CO)O2)c(=O)[nH]c1=O [ZIDOVUDINE] | – | 8.22 | 8.15 | < 4.00 | 8.15 | 6.52 | 8.00 | 0.01 | pEC50 (CCRF-CEM [11]): > 9.00; Concentration (pM (10e6*cells)-1) (Homo sapiens [12]): 0.69; Concentration (pM (10e6*cells)-1) (Homo sapiens [13]): 1.37; pEC50 (Homo sapiens [14]): 7.82; pEC50 (Homo sapiens [15]): 8.00; pEC50 (U1): 4.60
5 | COC(=O)[C@@H](Cc1c[nH]c2ccccc12)NP(=O)(O)OC[C@H]1O[C@@H](n2cc(C)c(=O)[nH]c2=O)C[C@@H]1N=[N+]=[N-] | < 4.00 | 6.00 | 6.00 | < 4.00 | – | – | – | – | –
6 | CNC(=O)[C@@H](Cc1ccccc1)NP(=O)(O)OC[C@H]1O[C@@H](n2cc(C)c(=O)[nH]c2=O)C[C@@H]1N=[N+]=[N-] | < 4.00 | 6.05 | 7.00 | < 4.00 | – | – | – | – | –
7 | COC(=O)[C@H](Cc1c[nH]c2ccccc12)NP(=O)(O)OC[C@H]1O[C@@H](n2cc(C)c(=O)[nH]c2=O)C[C@@H]1N=[N+]=[N-] | < 4.00 | – | – | – | 6.46 | 4.52 | 6.46 | 0.1 | pEC50 (CCRF-CEM [16]): 8.40; Concentration (pM (10e6*cells)-1) (Homo sapiens [12]): 0.01; Concentration (pM (10e6*cells)-1) (Homo sapiens [13]): 0.22; pEC50 (Homo sapiens [14]): > 8.00; pEC50 (Homo sapiens [15]): 6.46; pEC50 (Homo sapiens [17]): 5.70; pEC50 (Homo sapiens [18]): 6.46; pIC50 (Homo sapiens [19]): < 4.00; Activity [20]: 6.39; pEC50 (U1): 4.40
8 | COC(=O)[C@H](Cc1ccccc1)NC(=O)OC[C@H]1O[C@@H](n2cc(C)c(=O)[nH]c2=O)C[C@@H]1N=[N+]=[N-].COC(=O)[C@H](Cc1ccccc1)NP(=O)(O)OC[C@H]1O[C@@H](n2cc(C)c(=O)[nH]c2=O)C[C@@H]1N=[N+]=[N-] | – | – | – | – | – | – | – | – | Activity [20]: 0.03
